# Source: ChEMBL document CHEMBL5724801, “EUbOPEN Chemogenomics Library - Multiplex” (2024)
# “And” between values parts separate entries of the source, which are not always exact repeats. Equal entries are not always repeated.
# Test system: U2OS
# Assay: Multiplex assay against U2OS
# Assay type: toxicity, cell-based
# Conditions: human
# Procedure, shortened: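 Live cells were stained at seeding with Hoechst33342, BioTracker Green Microtubule Cytoskeleton Dye, MitoTracker Red and Annexin V Alexa Fluor 680, then imaged on a CQ1 microscope at 37°C and 5% CO2 after compound addition. CellPathfinder machine-learning gating split cells into Hoechst high-intensity objects or normal cells. Normal cells were split into healthy, pyknosed or fragmented nuclei, and pyknosed cells into mitotic or apoptotic. Tubulin, mitochondrial-mass and membrane-permeability phenotypes are per cents of healthy-nucleus cells.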
# [1] = 12 h, 1 µM, compound concentration 1 uM
# [2] = 12 h, 10 µM, compound concentration 10 uM
# [3] = 24 h, 1 µM, compound concentration 1 uM
# [4] = 24 h, 10 µM, compound concentration 10 uM
# [5] = 48 h, 1 µM, compound concentration 1 uM
# [6] = 48 h, 10 µM, compound concentration 10 uM
smiles,measurement,setting,value
CN1CCN2c3ccccc3Cc3ccccc3C2C1.Cl (stereo not drawn) [MIANSERIN HYDROCHLORIDE],Population Apoptotic (%),[1],91% and 83%
same,Population Fragmented Nuclei (%),[1],35% and 16%
same,Population Healthy Nuclei (%),[1],56% and 77%
same,Population Hoechst High Intensity Objects (%),[1],3% and 1%
same,Population Membrane Permeable-Phenotype (%),[1],7% and 3%
same,Population Mitochondria Different-Phenotype (%),[1],4% and 3%
same,Population Mitotic Cells (%),[1],8% and 16%
same,Population Normal (%),[1],96% and 98%
same,Population Pyknosed Nuclei (%),[1],7% and 5%
same,Population Tubulin-Different-Phenotype (%),[1],5% and 2%
same,Total Cell Count,[1],162 and 109
same,Population Apoptotic (%),[2],78% and 86%
same,Population Fragmented Nuclei (%),[2],23% and 12%
same,Population Healthy Nuclei (%),[2],68% and 77%
same,Population Hoechst High Intensity Objects (%),[2],2% and 1%
same,Population Membrane Permeable-Phenotype (%),[2],7% and 1%
same,Population Mitochondria Different-Phenotype (%),[2],3% and 2%
same,Population Mitotic Cells (%),[2],21% and 13%
same,Population Normal (%),[2],97% and 98%
same,Population Pyknosed Nuclei (%),[2],8% and 10%
same,Population Tubulin-Different-Phenotype (%),[2],4% and 0%
same,Total Cell Count,[2],277 and 152
same,Population Apoptotic (%),[3],88% and 75%
same,Population Fragmented Nuclei (%),[3],34% and 23%
same,Population Healthy Nuclei (%),[3],56% and 70%
same,Population Hoechst High Intensity Objects (%),[3],1% and 2%
same,Population Membrane Permeable-Phenotype (%),[3],6% and 4%
same,Population Mitochondria Different-Phenotype (%),[3],1% and 3%
same,Population Mitotic Cells (%),[3],11% and 25%
same,Population Normal (%),[3],98% and 97%
same,Population Pyknosed Nuclei (%),[3],8% and 5%
same,Population Tubulin-Different-Phenotype (%),[3],4% and 3%
same,Total Cell Count,[3],197 and 142
same,Population Apoptotic (%),[4],69% and 93%
same,Population Fragmented Nuclei (%),[4],21% and 13%
same,Population Healthy Nuclei (%),[4],68% and 77%
same,Population Hoechst High Intensity Objects (%),[4],1% and 2%
same,Population Membrane Permeable-Phenotype (%),[4],9% and 7%
same,Population Mitochondria Different-Phenotype (%),[4],2% and 3%
same,Population Normal (%),[4],98% and 97%
same,Population Pyknosed Nuclei (%),[4],10% and 8%
same,Population Tubulin-Different-Phenotype (%),[4],2%
same,Total Cell Count,[4],319 and 183
same,Population Apoptotic (%),[5],78%
same,Population Fragmented Nuclei (%),[5],28% and 19%
same,Population Healthy Nuclei (%),[5],65% and 71%
same,Population Hoechst High Intensity Objects (%),[5],2% and 1%
same,Population Membrane Permeable-Phenotype (%),[5],5% and 4%
same,Population Mitochondria Different-Phenotype (%),[5],2% and 3%
same,Population Mitotic Cells (%),[5],21%
same,Population Normal (%),[5],97% and 98%
same,Population Pyknosed Nuclei (%),[5],5% and 9%
same,Population Tubulin-Different-Phenotype (%),[5],4% and 2%
same,Total Cell Count,[5],269 and 206
same,Population Apoptotic (%),[6],91% and 87%
same,Population Fragmented Nuclei (%),[6],18% and 15%
same,Population Healthy Nuclei (%),[6],71% and 73%
same,Population Hoechst High Intensity Objects (%),[6],4% and 2%
same,Population Membrane Permeable-Phenotype (%),[6],4%
same,Population Mitochondria Different-Phenotype (%),[6],2% and 3%
same,Population Mitotic Cells (%),[6],8% and 12%
same,Population Normal (%),[6],95% and 97%
same,Population Pyknosed Nuclei (%),[6],9% and 11%
same,Population Tubulin-Different-Phenotype (%),[6],1% and 2%
same,Total Cell Count,[6],397 and 285
CCNC1(C(N)=O)CCN(c2ncnc3c2nc(-c2ccccc2Cl)n3-c2ccc(Cl)cc2)CC1 [OTENABANT],Population Apoptotic (%),[1],77% and 85%
same,Population Fragmented Nuclei (%),[1],30% and 17%
same,Population Healthy Nuclei (%),[1],60% and 74%
same,Population Hoechst High Intensity Objects (%),[1],3% and 2%
same,Population Membrane Permeable-Phenotype (%),[1],13% and 11%
same,Population Mitotic Cells (%),[1],22% and 14%
same,Population Normal (%),[1],96% and 97%
same,Population Pyknosed Nuclei (%),[1],9% and 7%
same,Population Tubulin-Different-Phenotype (%),[1],4% and 10%
same,Total Cell Count,[1],254 and 93
same,Population Apoptotic (%),[2],58% and 70%
same,Population Fragmented Nuclei (%),[2],31% and 21%
same,Population Healthy Nuclei (%),[2],48% and 60%
same,Population Hoechst High Intensity Objects (%),[2],6% and 0%
same,Population Membrane Permeable-Phenotype (%),[2],81% and 65%
same,Population Mitochondria Different-Phenotype (%),[2],63% and 73%
same,Population Mitotic Cells (%),[2],41% and 30%
same,Population Normal (%),[2],93% and 99%
same,Population Pyknosed Nuclei (%),[2],19% and 18%
same,Population Tubulin-Different-Phenotype (%),[2],89% and 76%
same,Total Cell Count,[2],211 and 112
same,Population Apoptotic (%),[3],79% and 80%
same,Population Fragmented Nuclei (%),[3],26% and 24%
same,Population Healthy Nuclei (%),[3],61% and 62%
same,Population Hoechst High Intensity Objects (%),[3],3% and 4%
same,Population Membrane Permeable-Phenotype (%),[3],11% and 15%
same,Population Mitochondria Different-Phenotype (%),[3],5% and 15%
same,Population Mitotic Cells (%),[3],20%
same,Population Normal (%),[3],96% and 95%
same,Population Pyknosed Nuclei (%),[3],11% and 13%
same,Population Tubulin-Different-Phenotype (%),[3],7% and 5%
same,Total Cell Count,[3],308 and 120
same,Population Apoptotic (%),[4],69% and 80%
same,Population Fragmented Nuclei (%),[4],29% and 28%
same,Population Healthy Nuclei (%),[4],49% and 53%
same,Population Hoechst High Intensity Objects (%),[4],3%
same,Population Membrane Permeable-Phenotype (%),[4],55% and 47%
same,Population Mitochondria Different-Phenotype (%),[4],75% and 72%
same,Population Mitotic Cells (%),[4],30% and 20%
same,Population Normal (%),[4],96%
same,Population Pyknosed Nuclei (%),[4],20% and 18%
same,Population Tubulin-Different-Phenotype (%),[4],78% and 62%
same,Total Cell Count,[4],218 and 137
same,Population Apoptotic (%),[5],86% and 52%
same,Population Fragmented Nuclei (%),[5],24% and 16%
same,Population Healthy Nuclei (%),[5],64% and 69%
same,Population Hoechst High Intensity Objects (%),[5],1% and 4%
same,Population Membrane Permeable-Phenotype (%),[5],7% and 13%
same,Population Mitochondria Different-Phenotype (%),[5],4% and 10%
same,Population Normal (%),[5],98% and 95%
same,Population Pyknosed Nuclei (%),[5],10% and 14%
same,Population Tubulin-Different-Phenotype (%),[5],3% and 9%
same,Population Apoptotic (%),[6],86% and 80%
same,Population Fragmented Nuclei (%),[6],32% and 29%
same,Population Healthy Nuclei (%),[6],43% and 45%
same,Population Hoechst High Intensity Objects (%),[6],7% and 10%
same,Population Membrane Permeable-Phenotype (%),[6],49% and 43%
same,Population Mitochondria Different-Phenotype (%),[6],55% and 66%
same,Population Mitotic Cells (%),[6],13% and 20%
same,Population Normal (%),[6],92% and 89%
same,Population Pyknosed Nuclei (%),[6],23% and 24%
same,Population Tubulin-Different-Phenotype (%),[6],51% and 49%
same,Total Cell Count,[6],269 and 138
